Activity data for one compound are collected here from ChEMBL document CHEMBL4732196, “Structural optimization towards promising β-methyl-4-acrylamido quinoline derivatives as PI3K/mTOR dual inhibitors for anti-cancer therapy: The in vitro and in vivo biological evaluation” (Eur J Med Chem, 2021).

The target of assay [1] is Cyclin-G-associated kinase (Homo sapiens) (UniProt O14976). Briefly: Inhibition of human partial length GAK (G13 to Y338 residues) expressed in bacterial expression system assessed as residual activity at 10 uM by kinome scan method relative to control. In outline: (§1)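 KINOMEscan binding assay, test compound at 10 μM against a 52-kinase panel. % Ctrl = (compound signal − positive control signal)/(negative control signal − positive control signal) × 100, with DMSO as negative control (100%) and a positive control (0%).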

Assay [2] deals with Phosphatidylinositol 4-kinase beta (Homo sapiens) (UniProt Q9UBF8). As to the kind of experiment: Inhibition of human partial length PIK4CB (M1 to M828 residues) expressed in mammalian expression system assessed as residual activity at 10 uM by kinome scan method relative to control. A digest of the protocol: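 KINOMEscan competitive binding screen at 10 μM test compound against a 52-kinase panel. Output is % Ctrl = (test signal − positive control signal)/(negative control signal − positive control signal) × 100. DMSO is the negative control (100%) and the positive control is set to 0%.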

Assay [3] concerns the target Citron Rho-interacting kinase (Homo sapiens) (UniProt O14578). Briefly: Inhibition of human partial length CIT (M68 to E432 residues) expressed in bacterial expression system assessed as residual activity at 10 uM by kinome scan method relative to control. In outline:
as §1

Assay [4] deals with Serine/threonine-protein kinase 32A (Homo sapiens) (UniProt Q8WU08). As to the kind of experiment: Inhibition of human full length YANK1 (M1 to L396 residues) expressed in mammalian expression system assessed as residual activity at 10 uM by kinome scan method relative to control. A digest of the protocol:
as §1

Cyclin-G-associated kinase (Homo sapiens), sequence (O14976 whole entry, the tested form may be a part): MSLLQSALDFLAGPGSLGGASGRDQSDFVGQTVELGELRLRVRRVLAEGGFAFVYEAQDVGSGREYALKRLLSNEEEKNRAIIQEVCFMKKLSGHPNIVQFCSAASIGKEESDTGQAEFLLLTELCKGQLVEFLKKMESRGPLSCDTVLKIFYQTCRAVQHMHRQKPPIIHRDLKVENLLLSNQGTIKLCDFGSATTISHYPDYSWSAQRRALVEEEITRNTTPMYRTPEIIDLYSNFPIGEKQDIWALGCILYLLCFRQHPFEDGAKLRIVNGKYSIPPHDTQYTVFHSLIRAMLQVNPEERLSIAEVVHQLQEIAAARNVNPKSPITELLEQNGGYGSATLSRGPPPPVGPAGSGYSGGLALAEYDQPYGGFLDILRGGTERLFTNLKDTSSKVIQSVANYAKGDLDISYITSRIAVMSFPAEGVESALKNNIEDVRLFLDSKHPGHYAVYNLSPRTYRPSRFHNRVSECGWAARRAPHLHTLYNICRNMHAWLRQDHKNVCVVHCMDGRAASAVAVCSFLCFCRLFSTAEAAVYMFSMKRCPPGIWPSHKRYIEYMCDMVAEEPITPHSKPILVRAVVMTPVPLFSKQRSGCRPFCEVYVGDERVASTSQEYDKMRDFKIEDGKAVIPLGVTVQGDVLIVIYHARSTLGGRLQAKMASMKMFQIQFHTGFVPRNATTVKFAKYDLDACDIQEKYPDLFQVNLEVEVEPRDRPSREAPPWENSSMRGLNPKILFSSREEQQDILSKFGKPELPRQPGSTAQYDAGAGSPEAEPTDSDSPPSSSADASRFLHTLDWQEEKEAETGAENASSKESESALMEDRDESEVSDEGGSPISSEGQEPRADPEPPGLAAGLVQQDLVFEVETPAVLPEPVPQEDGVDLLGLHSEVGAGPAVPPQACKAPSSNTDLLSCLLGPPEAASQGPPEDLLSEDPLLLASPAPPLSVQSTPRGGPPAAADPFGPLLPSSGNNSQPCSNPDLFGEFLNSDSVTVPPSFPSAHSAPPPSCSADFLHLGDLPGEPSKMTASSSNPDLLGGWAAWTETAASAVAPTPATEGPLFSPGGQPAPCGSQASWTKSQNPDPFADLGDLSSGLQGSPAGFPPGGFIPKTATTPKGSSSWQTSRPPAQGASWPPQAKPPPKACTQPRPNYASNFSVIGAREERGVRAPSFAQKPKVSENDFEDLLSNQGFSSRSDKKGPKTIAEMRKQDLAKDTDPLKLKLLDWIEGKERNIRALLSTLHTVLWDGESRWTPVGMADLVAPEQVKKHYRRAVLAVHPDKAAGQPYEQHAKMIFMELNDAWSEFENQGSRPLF
Phosphatidylinositol 4-kinase beta (Homo sapiens), sequence (Q9UBF8 2-816 limits assumed): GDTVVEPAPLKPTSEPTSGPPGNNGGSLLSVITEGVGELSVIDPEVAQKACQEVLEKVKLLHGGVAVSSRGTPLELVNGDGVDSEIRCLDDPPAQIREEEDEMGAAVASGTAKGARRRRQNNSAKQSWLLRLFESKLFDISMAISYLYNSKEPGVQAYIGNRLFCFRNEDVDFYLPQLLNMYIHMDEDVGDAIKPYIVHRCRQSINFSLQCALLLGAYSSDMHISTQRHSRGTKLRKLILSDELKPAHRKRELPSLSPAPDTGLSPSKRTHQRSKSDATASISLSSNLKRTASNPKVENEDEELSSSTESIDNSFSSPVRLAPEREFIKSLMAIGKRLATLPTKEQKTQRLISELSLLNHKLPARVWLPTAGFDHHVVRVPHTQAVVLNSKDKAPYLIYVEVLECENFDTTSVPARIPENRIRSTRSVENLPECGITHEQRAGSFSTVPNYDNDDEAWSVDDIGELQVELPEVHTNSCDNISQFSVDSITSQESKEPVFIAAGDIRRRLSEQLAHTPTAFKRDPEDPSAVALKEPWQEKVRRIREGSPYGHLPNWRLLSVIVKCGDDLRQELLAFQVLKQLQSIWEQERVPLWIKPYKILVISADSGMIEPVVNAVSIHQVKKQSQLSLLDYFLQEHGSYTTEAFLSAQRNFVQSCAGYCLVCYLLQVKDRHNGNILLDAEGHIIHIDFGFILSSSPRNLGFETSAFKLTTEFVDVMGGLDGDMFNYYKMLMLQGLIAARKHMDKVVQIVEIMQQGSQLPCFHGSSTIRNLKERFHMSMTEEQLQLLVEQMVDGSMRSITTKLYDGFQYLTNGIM
Serine/threonine-protein kinase 32A (Homo sapiens), sequence (Q8WU08 whole entry, the tested form may be a part): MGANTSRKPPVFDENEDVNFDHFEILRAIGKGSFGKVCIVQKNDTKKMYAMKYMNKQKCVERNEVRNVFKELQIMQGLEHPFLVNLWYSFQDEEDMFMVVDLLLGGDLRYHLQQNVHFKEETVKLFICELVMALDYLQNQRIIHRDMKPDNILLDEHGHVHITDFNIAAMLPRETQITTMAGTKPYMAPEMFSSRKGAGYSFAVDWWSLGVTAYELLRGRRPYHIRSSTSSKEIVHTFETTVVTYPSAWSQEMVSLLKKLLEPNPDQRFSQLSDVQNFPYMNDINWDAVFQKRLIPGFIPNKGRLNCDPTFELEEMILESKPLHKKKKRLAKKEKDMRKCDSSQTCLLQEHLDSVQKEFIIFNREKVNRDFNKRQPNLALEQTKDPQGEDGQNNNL
Citron Rho-interacting kinase (Homo sapiens), sequence (O14578 whole entry, the tested form may be a part): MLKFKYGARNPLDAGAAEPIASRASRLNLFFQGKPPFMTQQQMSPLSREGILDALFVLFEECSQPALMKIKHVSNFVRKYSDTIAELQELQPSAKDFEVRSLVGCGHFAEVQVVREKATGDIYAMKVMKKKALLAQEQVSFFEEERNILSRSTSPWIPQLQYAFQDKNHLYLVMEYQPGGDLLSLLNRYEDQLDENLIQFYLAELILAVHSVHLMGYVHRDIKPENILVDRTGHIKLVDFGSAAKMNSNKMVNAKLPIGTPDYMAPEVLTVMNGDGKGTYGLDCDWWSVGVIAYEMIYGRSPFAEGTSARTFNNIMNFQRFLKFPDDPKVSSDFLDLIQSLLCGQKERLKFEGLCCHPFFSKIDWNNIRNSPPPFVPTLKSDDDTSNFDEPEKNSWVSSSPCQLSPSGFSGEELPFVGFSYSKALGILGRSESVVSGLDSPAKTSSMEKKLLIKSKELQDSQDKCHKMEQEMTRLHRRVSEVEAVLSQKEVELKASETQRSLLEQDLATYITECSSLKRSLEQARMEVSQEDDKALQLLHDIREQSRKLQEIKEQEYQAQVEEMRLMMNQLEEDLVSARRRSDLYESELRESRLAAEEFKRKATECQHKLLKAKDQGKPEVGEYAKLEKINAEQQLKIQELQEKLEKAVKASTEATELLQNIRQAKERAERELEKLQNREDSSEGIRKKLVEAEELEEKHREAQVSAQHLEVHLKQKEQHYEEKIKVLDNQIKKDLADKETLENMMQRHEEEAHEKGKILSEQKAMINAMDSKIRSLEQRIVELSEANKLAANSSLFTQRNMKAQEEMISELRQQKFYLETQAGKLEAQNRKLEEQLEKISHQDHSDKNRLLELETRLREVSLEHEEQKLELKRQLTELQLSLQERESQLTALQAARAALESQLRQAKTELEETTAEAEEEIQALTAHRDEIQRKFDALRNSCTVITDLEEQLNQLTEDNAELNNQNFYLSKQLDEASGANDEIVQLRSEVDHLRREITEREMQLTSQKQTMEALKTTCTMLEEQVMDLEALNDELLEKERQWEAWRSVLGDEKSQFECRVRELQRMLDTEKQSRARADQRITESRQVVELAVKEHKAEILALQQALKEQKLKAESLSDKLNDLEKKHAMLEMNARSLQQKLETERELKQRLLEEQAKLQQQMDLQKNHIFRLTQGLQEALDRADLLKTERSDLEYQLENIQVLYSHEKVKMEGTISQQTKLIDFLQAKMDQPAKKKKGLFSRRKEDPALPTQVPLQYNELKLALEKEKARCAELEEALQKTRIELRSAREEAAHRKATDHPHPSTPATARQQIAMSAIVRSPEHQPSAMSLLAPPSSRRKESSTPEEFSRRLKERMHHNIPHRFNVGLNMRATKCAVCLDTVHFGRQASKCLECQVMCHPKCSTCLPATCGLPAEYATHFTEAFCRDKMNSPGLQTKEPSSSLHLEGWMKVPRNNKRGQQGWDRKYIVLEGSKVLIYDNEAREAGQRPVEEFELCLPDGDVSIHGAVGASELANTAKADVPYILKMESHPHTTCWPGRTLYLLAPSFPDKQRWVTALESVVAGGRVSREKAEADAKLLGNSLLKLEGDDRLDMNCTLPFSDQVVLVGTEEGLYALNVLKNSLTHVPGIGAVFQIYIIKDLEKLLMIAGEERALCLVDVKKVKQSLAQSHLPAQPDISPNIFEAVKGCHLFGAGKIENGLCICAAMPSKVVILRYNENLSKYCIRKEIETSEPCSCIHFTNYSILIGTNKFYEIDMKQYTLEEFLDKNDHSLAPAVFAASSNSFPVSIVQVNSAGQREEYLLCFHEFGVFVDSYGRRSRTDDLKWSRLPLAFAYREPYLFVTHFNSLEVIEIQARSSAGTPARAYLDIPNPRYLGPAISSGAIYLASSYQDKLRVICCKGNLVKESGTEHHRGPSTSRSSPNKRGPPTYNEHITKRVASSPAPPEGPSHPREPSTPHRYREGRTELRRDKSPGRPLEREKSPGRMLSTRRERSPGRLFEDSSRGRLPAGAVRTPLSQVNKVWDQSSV

`COc1ncc(-c2ccc3nccc(/C(C)=C/C(=O)N4CCN(C)CC4)c3c2)cc1NS(=O)(=O)c1ccc(F)cc1F`: the Activity in assay [1] stood at 22%; in assay [2] it was 0.55%; in assay [3], 71%; in assay [4], 84%.
